# In ChEMBL document CHEMBL1129536, “Nucleoside analogs. 14. The synthesis of antitumor activity in mice of molecular combinations of 5-fluorouracil and N-(2-Chloroethyl)-N-nitrosourea moieties separated by a three-carbon chain” (1996):
# Legend:
# [1] = tested on: Mus musculus; assay: Antitumor effect against Colon 38 Adenocarcinoma was determined by the percent of median tumor volume of treated animals to median tumor volume of control animals by saline at dose 50 mg/kg; assay type: functional
# [2] = tested on: MAC15A; assay: Antitumor effect against MAC15A Tumors was determined by the percent of median survival times of treated animals to median survival times of control animals by arachis oil at dose 100 mg/kg; conditions: Mus musculus
# [3] = tested on: MAC13; assay: Antitumor effect against MAC13 Tumors was determined by the percent of mean weight of treated tumors to mean weight of control tumors by arachis oil at dose 50 mg/kg; assay type: functional, Mus musculus
# [4] = tested on: MAC13; assay: Antitumor effect against MAC13 Tumors was determined by no. deaths/treated of mice by arachis oil at dose 50 mg/kg; no of deaths/treated 0/5; assay type: functional, Mus musculus
# [5] = tested on: MAC15A; assay: Antitumor effect against MAC15A Tumors was determined by the percent of median survival times of treated animals to median survival times of control animals by 10% DMSO/arachis oil at dose 100 mg/kg; conditions: Mus musculus
# [6] = tested on: MAC13; assay: Antitumor effect against MAC13 Tumors was determined by no. deaths/treated of mice by 10% DMSO/arachis oil at dose 100 mg/kg; no of deaths/treated 0/5; assay type: functional, Mus musculus
# [7] = tested on: MAC13; assay: Antitumor effect against MAC13 Tumors was determined by the percent of mean weight of treated tumors to mean weight of control tumors by 10% DMSO/arachis oil at dose 100 mg/kg; assay type: functional, Mus musculus
# How it was run: (§1)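 MAC 13 tumors were grown in mice. Two days after transplantation, at about 2 mm³, mice were allocated by restricted randomization. Compounds were made up fresh and given ip at 0.1 mL/10 g body weight. Tumor weight was measured 21 days later, and T/C % was the mean treated tumor weight over the mean control weight; deaths among treated mice were recorded.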
# [8] = tested on: MAC15A; assay: Antitumor effect against MAC15A Tumors was determined by the percent of median survival times of treated animals to median survival times of control animals by arachis oil at dose 50 mg/kg; conditions: Mus musculus
# [9] = tested on: Mus musculus; assay: Antitumor effect against Colon 38 Adenocarcinoma was determined by the percent of median tumor volume of treated animals to median tumor volume of control animals by saline at dose 100 mg/kg; assay type: functional
# How it was run: (§2)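 Colon 38 adenocarcinoma, serially maintained in C57Bl/6 mice, was implanted as 3 mm × 3 mm fragments sc in B6D2F1 mice (19-22 g) on day 0. Compounds were made fresh on the day of injection, either dissolved in saline (0.9% NaCl) or suspended in saline with Tween 80 […], and given ip. T/C was the median tumor volume of treated over untreated controls; T/C <42% counted as activity.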
# [10] = Antitumor effect against MCa Mammary Carcinoma was determined by the percent of median survival times of treated animals to median survival times of control animals by 10%DMSO/water at dose 100 mg/kg; assay type: functional, Mus musculus
# [11] = tested on: MAC13; assay: Antitumor effect against MAC13 Tumors was determined by no. deaths/treated of mice by 10% ethanol/arachis oil at dose 100 mg/kg; no of deaths/treated 0/5; assay type: functional, Mus musculus
# [12] = tested on: MAC15A; assay: Antitumor effect against MAC15A Tumors was determined by the percent of median survival times of treated animals to median survival times of control animals by 10% ethanol/arachis oil at dose 100 mg/kg; conditions: Mus musculus
# [13] = Antitumor effect against MCa Mammary Carcinoma was determined by the percent of median survival times of treated animals to median survival times of control animals by 10%DMSO/water at dose 150 mg/kg; assay type: functional, Mus musculus
# [14] = tested on: MAC13; assay: Antitumor effect against MAC13 Tumors was determined by the percent of mean weight of treated tumors to mean weight of control tumors by 10% ethanol/arachis oilat dose 100 mg/kg; assay type: functional, Mus musculus; how it was run: as §1
# [15] = tested on: MAC13; assay: Antitumor effect against MAC13 Tumors was determined by the percent of mean weight of treated tumors to mean weight of control tumors by arachis oil at dose 135 mg/kg; assay type: functional, Mus musculus; how it was run: as §1
# [16] = tested on: MAC13; assay: Antitumor effect against MAC13 Tumors was determined by no. deaths/treated of mice by arachis oil at dose 135 mg/kg; no of deaths/treated 0/5; assay type: functional, Mus musculus
# [17] = tested on: MAC15A; assay: Antitumor effect against MAC15A Tumors was determined by the percent of median survival times of treated animals to median survival times of control animals by arachis oil at dose 90 mg/kg; conditions: Mus musculus
# [18] = Antitumor effect against MCa Mammary Carcinoma was determined by the percent of median survival times of treated animals to median survival times of control animals by 10%DMSO/water at dose 80 mg/kg; assay type: functional, Mus musculus
# [19] = tested on: MAC13; assay: Antitumor effect against MAC13 Tumors was determined by the percent of mean weight of treated tumors to mean weight of control tumors by arachis oil at dose 200 mg/kg; assay type: functional, Mus musculus; how it was run: as §1
# [20] = tested on: MAC13; assay: Antitumor effect against MAC13 Tumors was determined by no. deaths/treated of mice by arachis oil at dose 200 mg/kg; no of deaths/treated 0/10; assay type: functional, Mus musculus
# [21] = tested on: MAC15A; assay: Antitumor effect against MAC15A Tumors was determined by the percent of median survival times of treated animals to median survival times of control animals by arachis oil at dose 200 mg/kg; conditions: Mus musculus
# [22] = tested on: Mus musculus; assay: Antitumor effect against Colon 38 Adenocarcinoma was determined by the percent of median tumor volume of treated animals to median tumor volume of control animals by saline/Tween 80(9/1)at dose 100 mg/kg; assay type: functional; how it was run: as §2
# [23] = tested on: MAC15A; assay: Antitumor effect against MAC15A Tumors was determined by the percent of median survival times of treated animals to median survival times of control animals by 10% DMSO/arachis oil at dose 200 mg/kg; conditions: Mus musculus
# [24] = tested on: MAC13; assay: Antitumor effect against MAC13 Tumors was determined by no. deaths/treated of mice by arachis oil at dose 200 mg/kg; no of deaths/treated 0/5; assay type: functional, Mus musculus
# [25] = tested on: MAC13; assay: Antitumor effect against MAC13 Tumors was determined by no. deaths/treated of mice by arachis oil at dose 31.25 mg/kg; no of deaths/treated 0/10; assay type: functional, Mus musculus
# [26] = tested on: MAC13; assay: Antitumor effect against MAC13 Tumors was determined by the percent of mean weight of treated tumors to mean weight of control tumors by arachis oil at dose 31.25 mg/kg; assay type: functional, Mus musculus
# [27] = Antitumor effect against MCa Mammary Carcinoma was determined by the percent of median survival times of treated animals to median survival times of control animals by 10%DMSO/water at dose 60 mg/kg; assay type: functional, Mus musculus
# [28] = tested on: MAC15A; assay: Antitumor effect against MAC15A Tumors was determined by the percent of median survival times of treated animals to median survival times of control animals by arachis oil at dose 62.5 mg/kg; conditions: Mus musculus
# [29] = tested on: MAC15A; assay: Antitumor effect against MAC15A Tumors was determined by the percent of median survival times of treated animals to median survival times of control animals by arachis oil at dose 300 mg/kg; conditions: Mus musculus
# [30] = tested on: Mus musculus; assay: Antitumor effect against Colon 38 Adenocarcinoma was determined by the percent of median tumor volume of treated animals to median tumor volume of control animals by saline/Tween 80(9/1) at dose 100 mg/kg; assay type: functional; how it was run: as §2
# [31] = tested on: MAC13; assay: Antitumor effect against MAC13 Tumors was determined by the percent of mean weight of treated tumors to mean weight of control tumors by arachis oil at dose 100 mg/kg; assay type: functional, Mus musculus; how it was run: as §1
# [32] = tested on: Mus musculus; assay: Antitumor effect against Colon 38 Adenocarcinoma was determined by the percent of median tumor volume of treated animals to median tumor volume of control animals by saline/Tween 80(9/1) at dose 50 mg/kg; assay type: functional; how it was run: as §2
# [33] = tested on: MAC13; assay: Antitumor effect against MAC13 Tumors was determined by no. deaths/treated of mice by arachis oil at dose 100 mg/kg; no of deaths/treated 0/5; assay type: functional, Mus musculus
# [34] = tested on: MAC13; assay: Antitumor effect against MAC13 Tumors was determined by no. deaths/treated of mice by arachis oil at dose 150 mg/kg; no of deaths/treated 0/5; assay type: functional, Mus musculus
# [35] = tested on: MAC13; assay: Antitumor effect against MAC13 Tumors was determined by the percent of mean weight of treated tumors to mean weight of control tumors by arachis oil at dose 150 mg/kg; assay type: functional, Mus musculus; how it was run: as §1
# [36] = tested on: MAC13; assay: Antitumor effect against MAC13 Tumors was determined by no. deaths/treated of mice by 10% ethanol/arachis oil at dose 20 mg/kg; no of deaths/treated 0/5; assay type: functional, Mus musculus
# [37] = tested on: MAC15A; assay: Antitumor effect against MAC15A Tumors was determined by the percent of median survival times of treated animals to median survival times of control animals by saline at dose 20 mg/kg; conditions: Mus musculus
# [38] = tested on: MAC13; assay: Antitumor effect against MAC13 Tumors was determined by the percent of mean weight of treated tumors to mean weight of control tumors by 10% ethanol/arachis oil at dose 20 mg/kg; assay type: functional, Mus musculus; how it was run: as §1
smiles,measurement,setting,value
COC(CNC(=O)N(CCCl)N=O)n1c(=O)[nH]cc(F)c1=O (stereo not given),T/C,[1],17%
same,T/C,[2],>850%
same,T/C,[3],11%
same,No. deaths/treated,[4],0
COC(CCNC(=O)N(CCCl)N=O)n1c(=O)[nH]cc(F)c1=O (stereo not given),T/C,[5],360%
same,No. deaths/treated,[6],0
same,T/C,[7],1%
COC(CNC(=O)N(CCCl)N=O)n1cc(F)c(=O)[nH]c1=O (stereo not given),T/C,[8],200%
same,T/C,[9],38%
same,T/C,[10],311%
same,T/C,[3],7%
same,No. deaths/treated,[4],0
O=NN(CCCl)C(=O)NCCC(OCCO)n1cc(F)c(=O)[nH]c1=O (stereo not given),No. deaths/treated,[11],0
same,T/C,[12],233%
same,T/C,[13],168%
same,T/C,[14],23%
CSC(CCNC(=O)N(CCCl)N=O)n1cc(F)c(=O)[nH]c1=O (stereo not given),T/C,[9],63%
same,T/C,[15],0%
same,No. deaths/treated,[16],0
same,T/C,[17],200%
same,T/C,[18],195%
O=NN(CCCl)C(=O)NCCOC(CCNC(=O)c1ccccc1C(=O)O)n1cc(F)c(=O)[nH]c1=O (stereo not given),T/C,[19],103%
same,T/C,[10],121%
same,No. deaths/treated,[20],0
same,T/C,[21],148%
O=NN(CCCl)C(=O)NCCC(SCC(=O)O)n1cc(F)c(=O)[nH]c1=O (stereo not given),T/C,[19],31%
same,T/C,[22],0%
same,T/C,[23],275%
same,No. deaths/treated,[24],0
COC(CCNC(=O)N(CCCl)N=O)n1c(=O)cc[nH]c1=O (stereo not given),T/C,[5],200%
same,No. deaths/treated,[6],0
same,T/C,[7],43%
CSC(CNC(=O)N(CCCl)N=O)n1cc(F)c(=O)[nH]c1=O (stereo not given),No. deaths/treated,[25],0
same,T/C,[26],122%
same,T/C,[27],189%
same,T/C,[28],156%
same,T/C,[9],0%
CC(C)(C)OC(CCNC(=O)N(CCCl)N=O)n1cc(F)c(=O)[nH]c1=O (stereo not given),T/C,[19],1%
same,T/C,[29],280%
same,No. deaths/treated,[24],0
same,T/C,[30],42%
O=NN(CCCl)C(=O)NCCC(n1cc(F)c(=O)[nH]c1=O)n1c(=O)[nH]cc(F)c1=O (stereo not given),T/C,[5],182%
same,No. deaths/treated,[6],0
same,T/C,[7],87%
O=NN(CCCl)C(=O)NCCOC(CCO)n1cc(F)c(=O)[nH]c1=O (stereo not given),T/C,[31],27%
same,T/C,[2],136%
same,T/C,[32],68%
same,No. deaths/treated,[33],0
COC(CCNC(=O)N(CCCl)N=O)n1cc(F)c(=O)[nH]c1=O (stereo not given),No. deaths/treated,[34],0
same,T/C,[9],47%
same,T/C,[2],233%
same,T/C,[35],0.8%
CC1CCC(NC(=O)N(CCCl)N=O)CC1 (stereo not given) [SEMUSTINE],No. deaths/treated,[36],0
same,T/C,[37],154%
same,T/C,[38],8%
